≈ marks a conversion by molar mass, not a printed value.
What was measured:
Format in all cases: functional
Candida albicans [1] = assay: In vitro minimal inhibitory concentration against Candida albicans with percentage of resistant strains %R = 0 (MIC > 64 ug/mL) at a range of 0.016-0.5 ug/mL
Candida albicans [2] = assay: In vitro concentration causing 50% inhibition of Candida albicans with percentage of resistant strains %R = 0 (MIC > 64 ug/mL) at a range of 0.016-0.5 ug/mL
Candida albicans [3] = assay: In vitro concentration causing 90% inhibition of Candida albicans with percentage of resistant strains %R = 0 (MIC > 64 ug/mL) at a range of 0.016-0.5 ug/mL
Candida albicans [4] = assay: Ratio of the in vitro minimal inhibitory to that of bifonazole against Candida albicans (MIC(compound)/MIC(bifonazole))
Procedure, shortened: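 Broth microdilution per NCCLS M27-A2 against 12 Candida albicans strains (AIDS oropharyngeal, HIV vulvovaginitis isolates, ATCC 24433 and 20891, lab strains 3153 and CA2). Inoculum ~10^4 cells/mL in RPMI 1640, pH 7.0; DMSO stocks 6.4 mg/mL, twofold dilutions 0.016–64 μg/mL; read at 24 h, 28 °C, no visible growth. Mean MIC over strains converted to μmol/mL, divided by bifonazole MIC.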

Candida albicans [5] = assay: In vitro minimal inhibitory concentration against Candida albicans with percentage of resistant strains %R = 50 (MIC > 64 ug/mL) at a range of 2-16 ug/mL
Candida albicans [6] = assay: In vitro concentration causing 50% inhibition of Candida albicans with percentage of resistant strains %R = 50 (MIC > 64 ug/mL) at a range of 2-16 ug/mL
Candida albicans [7] = assay: In vitro concentration causing 90% inhibition of Candida albicans with percentage of resistant strains %R = 50 (MIC > 64 ug/mL) at a range of 2-16 ug/mL
Candida albicans [8] = assay: In vitro minimal inhibitory concentration against Candida albicans with percentage of resistant strains %R = 33.33 (MIC > 64 ug/mL) at a range of 0.125-2 ug/mL
Candida albicans [9] = assay: In vitro concentration causing 50% inhibition of Candida albicans with percentage of resistant strains %R = 33.33 (MIC > 64 ug/mL) at a range of 0.125-2 ug/mL
Candida albicans [10] = assay: In vitro concentration causing 90% inhibition of Candida albicans with percentage of resistant strains %R = 33.33 (MIC > 64 ug/mL) at a range of 0.125-2 ug/mL
Candida albicans [11] = assay: In vitro minimal inhibitory concentration against Candida albicans with percentage of resistant strains %R = 16.6 (MIC > 64 ug/mL) at a range of 0.5-4 ug/mL
Candida albicans [12] = assay: In vitro concentration causing 50% inhibition of Candida albicans with percentage of resistant strains %R = 16.6 (MIC > 64 ug/mL) at a range of 0.5-4 ug/mL
Candida albicans [13] = assay: In vitro concentration causing 90% inhibition of Candida albicans with percentage of resistant strains %R = 16.6 (MIC > 64 ug/mL) at a range of 0.5-4 ug/mL
Candida albicans [14] = assay: In vitro concentration causing 50% inhibition of Candida albicans with percentage of resistant strains %R = 41.6 (MIC > 64 ug/mL) at a range of 0.062-0.125 ug/mL
Candida albicans [15] = assay: In vitro minimal inhibitory concentration against Candida albicans with percentage of resistant strains %R = 41.6 (MIC > 64 ug/mL) at a range of 0.062-0.125 ug/mL
Candida albicans [16] = assay: In vitro concentration causing 90% inhibition of Candida albicans with percentage of resistant strains %R = 41.6 (MIC > 64 ug/mL) at a range of 0.062-0.125 ug/mL

| Structure (SMILES) | Ratio (Candida albicans [4]) | other results |
| --- | --- | --- |
| Clc1ccc(-c2cn(CC3CC3)cc2C(c2ccccc2)n2ccnc2)cc1 (stereo not given) | 0.025 | MIC (Candida albicans [1]): 0.111 µg/mL (≈ 0.286 µM); MIC50 (Candida albicans [2]): 0.016 µg/mL (≈ 0.0412 µM); MIC90 (Candida albicans [3]): 0.125 µg/mL (≈ 0.322 µM) |
| Clc1ccc(-c2cn(-c3ccccc3)cc2C(c2ccccc2)n2ccnc2)cc1 (stereo not given) | 1.5 | MIC (Candida albicans [5]): 7 µg/mL (≈ 17.1 µM); MIC50 (Candida albicans [6]): 4 µg/mL (≈ 9.76 µM); MIC90 (Candida albicans [7]): 16 µg/mL (≈ 39 µM) |
| C=CCn1cc(-c2ccc(Cl)cc2)c(C(c2ccccc2)n2ccnc2)c1 (stereo not given) | 0.019 | MIC (Candida albicans [1]): 0.082 µg/mL (≈ 0.219 µM); MIC50 (Candida albicans [2]): 0.016 µg/mL (≈ 0.0428 µM); MIC90 (Candida albicans [3]): 0.25 µg/mL (≈ 0.669 µM) |
| CCn1cc(-c2ccc(Cl)c(Cl)c2)c(C(c2ccc(C)cc2)n2ccnc2)c1 (stereo not given) | 0.47 | MIC (Candida albicans [8]): 2.18 µg/mL (≈ 5.31 µM); MIC50 (Candida albicans [9]): 2 µg/mL (≈ 4.87 µM); MIC90 (Candida albicans [10]): 2 µg/mL (≈ 4.87 µM) |
| COC(=O)/C=C/n1cc(-c2ccc(Cl)cc2)c(C(c2ccccc2)n2ccnc2)c1 (stereo not given) | 0.34 | MIC (Candida albicans [11]): 1.62 µg/mL (≈ 3.88 µM); MIC50 (Candida albicans [12]): 2 µg/mL (≈ 4.79 µM); MIC90 (Candida albicans [13]): 4 µg/mL (≈ 9.57 µM) |
| C=Cn1cc(-c2ccc(Cl)cc2)c(C(c2ccccc2)n2ccnc2)c1 (stereo not given) | 0.031 | MIC (Candida albicans [1]): 0.125 µg/mL (≈ 0.347 µM); MIC50 (Candida albicans [2]): 0.032 µg/mL (≈ 0.0889 µM); MIC90 (Candida albicans [3]): 0.25 µg/mL (≈ 0.695 µM) |
| Fc1ccc(-n2ccc(C(c3ccc(Cl)cc3)n3ccnc3)c2)cc1 (stereo not given) | 2.7 |  |
| COc1ccc(C(Cc2ccc([N+](=O)[O-])cc2)n2ccnc2)cc1 (stereo not given) | 17 |  |
| Cc1ccc(C(c2ccn(-c3ccccc3)c2)n2ccnc2)cc1 (stereo not given) | 1.2 |  |
| COc1ccc(C(Cc2ccccc2F)n2ccnc2)cc1 (stereo not given) | 49 |  |
| c1ccc(C(c2ccn(-c3ccccc3)c2)n2ccnc2)cc1 (stereo not given) | 2.3 |  |
| COc1ccc(C(Cc2cccc(F)c2)n2ccnc2)cc1 (stereo not given) | 51 |  |
| Cn1cc(-c2ccccc2)c(C(c2ccc3ccccc3c2)n2ccnc2)c1 (stereo not given) | 63 |  |
| c1ccc(-c2c[nH]cc2C(c2cccc3ccccc23)n2ccnc2)cc1 (stereo not given) | 1.7 |  |
| COc1ccc(C(Cc2ccc(F)cc2)n2ccnc2)cc1 (stereo not given) | 23 |  |
| COc1ccc(C(Cc2cccc(Cl)c2)n2ccnc2)cc1 (stereo not given) | 44 |  |
| COc1ccc(C(Cc2cccc(-n3cccc3)c2)n2ccnc2)cc1 (stereo not given) | 45 |  |
| Cc1ccc(C(c2ccn(-c3ccc(F)cc3)c2)n2ccnc2)cc1 (stereo not given) | 3.1 |  |
| COc1ccc(C(Cc2ccccc2Cl)n2ccnc2)cc1 (stereo not given) | 63 |  |
| Cn1cc(-c2ccccc2)c(C(c2cccc3ccccc23)n2ccnc2)c1 (stereo not given) | 6 |  |
| COc1ccc(C(Cc2ccccc2[N+](=O)[O-])n2ccnc2)cc1 (stereo not given) | 97 |  |
| COc1ccc(C(Cc2ccccc2-n2cccc2)n2ccnc2)cc1 (stereo not given) | 7.8 |  |
| Fc1ccc(C(c2ccn(-c3ccc(F)cc3)c2)n2ccnc2)cc1 (stereo not given) | 1.4 |  |
| Cn1cc(-c2ccc(Cl)cc2)c(C(c2ccccc2)n2ccnc2)c1 (stereo not given) | 0.025 | MIC50 (Candida albicans [14]): 0.062 µg/mL (≈ 0.178 µM); MIC (Candida albicans [15]): 0.097 µg/mL (≈ 0.279 µM); MIC90 (Candida albicans [16]): 0.125 µg/mL (≈ 0.359 µM) |
